From ChEMBL document CHEMBL1155080, “Alpha2-adrenoreceptors profile modulation. 4. From antagonist to agonist behavior” (J Med Chem, 2008)
Activity calls are given as the source filed them. No cut-off for these calls is given here.

Legend:
[1] = target: T1, Alpha-2B adrenergic receptor (Homo sapiens, UniProt P18089); assay: Displacement of [3H]RS79948-197 from human recombinant adrenergic alpha2B receptor expressed in CHO cells; type: cell-based
T1 sequence (P18089 whole entry): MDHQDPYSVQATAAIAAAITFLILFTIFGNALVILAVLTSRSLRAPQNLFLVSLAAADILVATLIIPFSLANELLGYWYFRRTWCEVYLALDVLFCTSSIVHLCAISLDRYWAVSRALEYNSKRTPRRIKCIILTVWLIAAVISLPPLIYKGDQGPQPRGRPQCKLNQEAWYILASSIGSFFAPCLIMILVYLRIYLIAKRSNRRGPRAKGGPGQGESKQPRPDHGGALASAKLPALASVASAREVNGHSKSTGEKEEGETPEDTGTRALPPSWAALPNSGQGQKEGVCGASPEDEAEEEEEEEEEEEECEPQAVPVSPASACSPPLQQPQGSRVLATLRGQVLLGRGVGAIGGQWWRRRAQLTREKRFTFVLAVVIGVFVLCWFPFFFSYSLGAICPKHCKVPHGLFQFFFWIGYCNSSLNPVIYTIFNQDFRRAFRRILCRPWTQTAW
Procedure, shortened: (§1)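 Competition binding on membranes from CHO cells stably expressing each human α2 subtype (1-3 pmol/mg receptor). Assay in 50 mM potassium phosphate, pH 7.4, with 5-10 µg protein. Eight competitor dilutions, 30 min at room temperature, then vacuum filtration and scintillation counting. IC50 by one-site nonlinear regression, converted with Cheng-Prusoff; mean ± SEM, 3-6 experiments.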

[2] = target: T2, Alpha-2A adrenergic receptor (Homo sapiens) (UniProt P08913); assay: (§2) Agonist activity at human recombinant adrenergic alpha2A receptor expressed in CHO cells assessed as stimulation of extracellular acidification; type: functional, cell-based
T2 sequence (whole entry): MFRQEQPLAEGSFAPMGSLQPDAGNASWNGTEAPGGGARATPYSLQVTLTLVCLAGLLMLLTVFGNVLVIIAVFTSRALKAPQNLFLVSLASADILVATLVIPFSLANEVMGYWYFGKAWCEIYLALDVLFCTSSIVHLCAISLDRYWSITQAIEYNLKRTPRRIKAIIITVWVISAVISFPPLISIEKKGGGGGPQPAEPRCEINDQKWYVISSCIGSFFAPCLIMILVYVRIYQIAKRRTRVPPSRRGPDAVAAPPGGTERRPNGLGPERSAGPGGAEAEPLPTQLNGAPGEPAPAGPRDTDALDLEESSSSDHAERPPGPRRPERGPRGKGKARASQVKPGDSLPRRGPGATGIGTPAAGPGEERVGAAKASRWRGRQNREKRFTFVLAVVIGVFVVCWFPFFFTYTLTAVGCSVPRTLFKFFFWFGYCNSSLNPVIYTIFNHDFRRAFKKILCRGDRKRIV

[3] = target: T3, Alpha-2C adrenergic receptor (Homo sapiens, UniProt P18825); assay: Displacement of [3H]RS79948-197 from human recombinant adrenergic Alpha-2C receptor expressed in CHO cells; type: cell-based; procedure, shortened: as §1
T3 sequence (P18825 whole entry): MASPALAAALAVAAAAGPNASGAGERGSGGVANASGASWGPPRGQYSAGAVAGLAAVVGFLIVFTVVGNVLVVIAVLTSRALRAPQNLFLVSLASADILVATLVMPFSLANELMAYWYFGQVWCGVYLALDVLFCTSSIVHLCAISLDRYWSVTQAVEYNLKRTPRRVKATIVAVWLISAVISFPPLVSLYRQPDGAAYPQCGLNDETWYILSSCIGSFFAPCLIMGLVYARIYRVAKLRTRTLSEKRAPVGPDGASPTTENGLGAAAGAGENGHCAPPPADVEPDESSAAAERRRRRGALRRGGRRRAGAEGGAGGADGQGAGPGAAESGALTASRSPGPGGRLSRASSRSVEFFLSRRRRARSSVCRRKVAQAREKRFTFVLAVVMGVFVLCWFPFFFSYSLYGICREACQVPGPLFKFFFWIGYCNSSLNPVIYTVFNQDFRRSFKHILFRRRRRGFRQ

[4] = target: T4, Alpha-2C adrenergic receptor (Homo sapiens) (UniProt P18825); assay: (§3) Agonist activity at human recombinant adrenergic Alpha-2C receptor expressed in CHO cells assessed as stimulation of extracellular acidification; type: functional, cell-based
T4 sequence (whole entry): T3 sequence (P18825 whole entry)
Procedure, shortened: (§4)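 Cytosensor microphysiometry. Stable CHO cells were seeded at 3 × 10⁵ cells/cup, grown 24 h at 37 °C/5% CO₂, then perfused with bicarbonate-free DMEM at 100 µL/min. Over 90 s pump cycles, pH was read for 20 s. Response is the peak acidification rate minus the mean of three pre-agonist readings. pEC50 is the concentration giving 50% of maximum; mean ± SEM, 3-6 experiments.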

[5] = target: T5, Alpha-2A adrenergic receptor (Homo sapiens, UniProt P08913); assay: Displacement of [3H]RS79948-197 from human recombinant adrenergic alpha2A receptor expressed in CHO cells; type: cell-based; procedure, shortened: as §1
T5 sequence (P08913 whole entry): T2 sequence (whole entry)

[6] = target: T6, Alpha-2B adrenergic receptor (Homo sapiens) (UniProt P18089); assay: (§5) Agonist activity at human recombinant adrenergic alpha2B receptor expressed in CHO cells; type: functional, cell-based; procedure, shortened: as §4
T6 sequence (whole entry): T1 sequence (P18089 whole entry)

[7] = target: T3, Alpha-2C adrenergic receptor; assay: as §3; type: functional, cell-based; procedure, shortened: as §4
[8] = target: T4, Alpha-2C adrenergic receptor (Homo sapiens); assay: Intrinsic activity at human recombinant adrenergic Alpha-2C receptor expressed in CHO cells assessed as stimulation of extracellular acidification relative to (-)-noradrenaline; type: cell-based
Procedure, shortened: (§6)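 Acidification rate was measured by Cytosensor microphysiometry in stably transfected CHO cells (3 × 10⁵ cells/cup, bicarbonate-free DMEM perfusion). Each response is the peak rate change minus the pre-agonist baseline. Emax from concentration-response curves is expressed as a fraction of the (-)-noradrenaline maximum, taken as 1; mean ± SEM, 3-6 experiments.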

[9] = target: T2, Alpha-2A adrenergic receptor (Homo sapiens); assay: Antagonist activity at human recombinant adrenergic alpha2A receptor expressed in CHO cells; type: functional, cell-based
Procedure, shortened: (§7)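 Clonidine-curve shift measured by Cytosensor microphysiometry of extracellular acidification in CHO cells stably expressing the individual human α2 subtype. Cells were seeded at 3 × 10⁵ cells/cup for 24 h at 37 °C/5% CO₂ and perfused with bicarbonate-free DMEM at 100 µL/min. A control clonidine concentration-response curve was run, then antagonist was applied ≥30 min before a repeat curve. Kb = M/(EC50 ratio − 1), reported as pKb; 3–6 experiments.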

[10] = target: T6, Alpha-2B adrenergic receptor (Homo sapiens); assay: Intrinsic activity at human recombinant adrenergic alpha2B receptor expressed in CHO cells relative to (-)-noradrenaline; type: cell-based; procedure, shortened: as §6
[11] = target: T1, Alpha-2B adrenergic receptor; assay: as §5; type: functional, cell-based; procedure, shortened: as §4
[12] = target: T5, Alpha-2A adrenergic receptor; assay: as §2; type: functional, cell-based
[13] = target: T2, Alpha-2A adrenergic receptor (Homo sapiens); assay: Intrinsic activity at human recombinant adrenergic alpha2A receptor expressed in CHO cells assessed as stimulation of extracellular acidification relative to (-)-noradrenaline; type: cell-based
Procedure, shortened: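 Microphysiometry (Cytosensor) of extracellular acidification rate in CHO cells stably expressing human α2A. Cells were seeded at 3 × 10⁵ cells/cup and cultured 24 h at 37 °C, then perfused with bicarbonate-free DMEM at 100 µL/min, with agonist diluted into running medium. Response was taken as the maximum after agonist minus the mean of three pre-agonist readings. Emax is expressed as a fraction of (−)-noradrenaline (=1); 3–6 experiments.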

[14] = target: T4, Alpha-2C adrenergic receptor (Homo sapiens); assay: Antagonist activity at human recombinant adrenergic Alpha-2C receptor expressed in CHO cells; type: functional, cell-based; procedure, shortened: as §7
[15] = target: T6, Alpha-2B adrenergic receptor (Homo sapiens); assay: Antagonist activity at human recombinant adrenergic alpha2B receptor expressed in CHO cells; type: functional, cell-based; procedure, shortened: as §7
Rattus norvegicus = species on record: Rattus norvegicus; assay: Intrinsic activity at adrenergic alpha2 receptor in rat vas deferens relative to clonidine; type: tissue-based
[16] = Agonist activity at adrenergic alpha2 receptor in rat vas deferens; type: functional, tissue-based

Ki [1]	Activity [2]	Ki [3]	Activity [4]	Ki [5]	Activity [6]	EC50 [7]	Intrinsic activity [8]	Intrinsic activity [10]	EC50 [11]	SMILES	pKb [9]	EC50 [12]	Intrinsic activity [13]	pKb [14]	pKb [15]	Intrinsic activity (Rattus norvegicus)	EC50 [16]
1660 nM	inactive	1580 nM	inactive	282 nM	inactive					c1ccc(-c2ccc3c(c2)OCC(C2=NCCN2)O3)cc1 (stereo unspecified)							
	inactive		inactive		inactive					COC(C)(Oc1ccccc1-c1ccccc1)C1=NCCN1 (stereo unspecified)							
871 nM	inactive	676 nM		214 nM		3550 nM	0.5	0.8	31600 nM	CC(Oc1ccccc1/C=N/OCc1ccccc1)C1=NCCN1 (stereo unspecified)							
										c1ccc2c(c1)OCC(C1=NCCN1)O2 (stereo unspecified)	7.73			7.92	7.16		
1000 nM	inactive	1260 nM	inactive	398 nM	inactive					c1ccc(-c2ccc3c(c2)OC(C2=NCCN2)CO3)cc1 (stereo unspecified)							
479 nM	inactive	692 nM		240 nM		3160 nM	0.4	0.45	22400 nM	c1ccc(-c2cccc3c2OC(C2=NCCN2)CO3)cc1 (stereo unspecified)							
1200 nM	inactive	3090 nM		661 nM	inactive	501 nM	0.55			CO/N=C/c1ccccc1OC(C)C1=NCCN1 (stereo unspecified)							
1070 nM	inactive	245 nM	inactive	126 nM	inactive					COC1(C2=NCCN2)COc2cccc(-c3ccccc3)c2O1 (stereo unspecified)							
708 nM		912 nM		288 nM		126 nM	0.85	0.5	3980 nM	CC(Oc1ccccc1/C=N/O)C1=NCCN1 (stereo unspecified)		501 nM	0.8				
447 nM	inactive	339 nM		417 nM	inactive	1000 nM	0.45			CCO/N=C/c1ccccc1OC(C)C1=NCCN1 (stereo unspecified)							
	inactive		inactive	257 nM				0.5	15800 nM	COC1(C2=NCCN2)COc2c(cccc2-c2ccccc2)O1 (stereo unspecified)							
1070 nM	inactive	832 nM		724 nM		794 nM	0.75	0.7	12600 nM	c1ccc(-c2cccc3c2OCC(C2=NCCN2)O3)cc1 (stereo unspecified)							
955 nM		204 nM		240 nM	inactive	776 nM	0.7			c1ccc(-c2ccccc2OC(C2=NCCN2)c2ccccc2)cc1 (stereo unspecified)		1000 nM	0.45				

SMILES	Ki [1]	Activity [2]	Ki [3]	Activity [4]	Ki [5]	Activity [6]	EC50 [7]	Intrinsic activity [8]	Intrinsic activity [10]	EC50 [11]	pKb [9]	EC50 [12]	Intrinsic activity [13]	pKb [14]	pKb [15]	Intrinsic activity (Rattus norvegicus)	EC50 [16]
C=CCc1ccccc1OC(C)C1=NCCN1 (stereo unspecified) [ALLYPHENYLINE]	339 nM	inactive	85.1 nM			inactive	50.1 nM	0.9			7.4						
CC(Oc1ccccc1C1CCCC1)C1=NCCN1 (stereo unspecified)	191 nM		26.9 nM		50.1 nM		10 nM	0.75	0.7	501 nM		63.1 nM	0.65				
CC(Oc1ccccc1-c1ccccc1)C1=NCCN1 (stereo unspecified) [BIPHENYLINE]								0.8	0.5				0.7			1	3.02 nM
CC(Oc1ccccc1)C1=NCCN1 (stereo unspecified)	166 nM		263 nM		26.9 nM						7.01			6.85	6.2		
CC(Oc1ccccc1C1CCCCC1)C1=NCCN1 (stereo unspecified)	191 nM		77.6 nM		74.1 nM		20.9 nM	0.8	0.7	200 nM		79.4 nM	0.6				
c1ccc(OC(C2=NCCN2)c2ccccc2)cc1 (stereo unspecified)	47.9 nM		64.6 nM		93.3 nM						6.1			6.9	6.04		
